Read-outs that look alike come from different tables or passages of the source.
Tests used:
U-87 MG cells = assay: Peptide and peptide-platinate activity, modified MTT assay; format: cell-based; conditions: 24 hours, nonlinear curve fitting, n=3
Method in brief: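 They were plated at 50,000 cells/mL one day before, then exposed to a concentration series of test compound for 24 h. Viability relative to untreated control was read by modified MTT (Aqueous One). IC50 came from nonlinear curve fit. n≥3.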

MMP-2 [1] = target: T1, MMP-2 (Homo sapiens, UniProt P08253); conditions: cited from earlier work
T1 sequence (P08253 110-660): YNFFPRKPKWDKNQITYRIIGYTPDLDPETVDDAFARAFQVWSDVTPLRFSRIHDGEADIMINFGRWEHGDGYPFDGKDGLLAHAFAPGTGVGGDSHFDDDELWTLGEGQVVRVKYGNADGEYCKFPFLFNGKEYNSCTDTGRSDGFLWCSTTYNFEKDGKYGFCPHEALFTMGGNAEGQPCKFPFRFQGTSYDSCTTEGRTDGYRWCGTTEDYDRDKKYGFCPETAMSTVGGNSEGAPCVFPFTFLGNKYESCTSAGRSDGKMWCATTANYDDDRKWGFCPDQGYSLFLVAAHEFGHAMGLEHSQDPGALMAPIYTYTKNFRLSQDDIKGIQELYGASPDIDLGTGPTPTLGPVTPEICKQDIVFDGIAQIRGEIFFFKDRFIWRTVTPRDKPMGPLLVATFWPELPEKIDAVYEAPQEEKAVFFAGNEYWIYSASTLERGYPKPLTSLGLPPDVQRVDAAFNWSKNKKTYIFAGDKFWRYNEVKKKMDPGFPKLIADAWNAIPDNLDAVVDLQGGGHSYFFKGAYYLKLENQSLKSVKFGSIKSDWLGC

MMP-9 = MMP-9 (Homo sapiens, UniProt P14780); assay: Peptide cleavage kinetics with activated MMP-9; format: biochemical; conditions: for Km / kcat: activated MMP-9 10 nM, Tris-HCl protease buffer pH 7.4, HPLC, n=3
MMP-9, sequence (P14780 107-707 limits assumed): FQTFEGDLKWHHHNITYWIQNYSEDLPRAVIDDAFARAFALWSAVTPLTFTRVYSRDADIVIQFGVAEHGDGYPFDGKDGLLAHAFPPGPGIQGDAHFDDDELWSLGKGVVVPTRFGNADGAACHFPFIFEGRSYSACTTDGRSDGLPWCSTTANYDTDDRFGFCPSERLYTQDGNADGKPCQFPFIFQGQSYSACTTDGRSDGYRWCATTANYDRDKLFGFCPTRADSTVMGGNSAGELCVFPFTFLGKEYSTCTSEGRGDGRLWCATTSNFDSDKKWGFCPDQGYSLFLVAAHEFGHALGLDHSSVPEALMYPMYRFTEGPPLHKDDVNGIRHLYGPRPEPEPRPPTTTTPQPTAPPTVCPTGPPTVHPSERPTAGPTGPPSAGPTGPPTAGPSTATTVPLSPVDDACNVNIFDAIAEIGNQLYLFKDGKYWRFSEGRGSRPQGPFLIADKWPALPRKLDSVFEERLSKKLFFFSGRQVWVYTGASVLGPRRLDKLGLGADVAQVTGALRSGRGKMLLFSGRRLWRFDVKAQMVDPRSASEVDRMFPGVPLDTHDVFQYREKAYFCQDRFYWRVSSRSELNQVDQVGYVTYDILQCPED
Method in brief: (§1)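 Reactions were stopped at set times with EDTA. Products were resolved by C18 reversed-phase HPLC (30–70% acetonitrile/0.1% TFA gradient, 15 min, 1 mL/min) with fluorescence and photodiode-array detection. Fragments were assigned against synthetic fragment retention times and confirmed by MALDI-MS. n≥3.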

MMP-2 [2] = target: T1, MMP-2; assay: Peptide cleavage kinetics with activated MMP-2; format: biochemical; conditions: for Km / kcat: activated MMP-2 10 nM, Tris-HCl protease buffer pH 7.4, HPLC, n=3
Method in brief: as §1

[Cl][Pt-2]([Cl])([Cl])[Cl].[K+].[K+] [K2PtCl4, potassium tetrachloroplatinate]
IC50 (U-87 MG cells): 70.7 ± 15 µM

N.N.[Cl][Pt][Cl] [cisplatin]
IC50 (U-87 MG cells): 46.9 ± 15 µM

GPAGLLG
cleavage site (MMP-2 [1]): cleaved between glycine and leucine

K*AGLLC-CONH2
Km (MMP-9): 160 ± 100 µM | kcat (MMP-9): 0.04 ± 0.01 s⁻¹ | Km (MMP-2 [2]): 1400 ± 400 µM | kcat (MMP-2 [2]): 0.24 ± 0.08 s⁻¹

K*PAGLLGC-CONH2
Km (MMP-9): 400 ± 100 µM | kcat (MMP-9): 9.6 ± 2.1 s⁻¹ | cleavage site (MMP-9; cleaved with MMP-9 for 2 hours, HPLC comparison with synthesized fragment K*PAG): cleaved between glycine and leucine | Km (MMP-2 [2]): 1000 ± 500 µM | kcat (MMP-2 [2]): 10.7 ± 4.8 s⁻¹ | cleavage site (MMP-2 [2]; cleaved with MMP-2 for 2 hours, HPLC comparison with synthesized fragment K*PAG): cleaved between glycine and leucine

Reference: publication PMC2592099 (Peptides, 2008)
